Experiments:
Type in all cases: cell-based
D(4) dopamine receptor [1] = target: T1, D(4) dopamine receptor (Homo sapiens, UniProt P21917); assay: Displacement of [3H]spiperone from wild type human cloned dopamine D4 receptor expressed in HEK293 cells
T1 sequence (P21917 whole entry): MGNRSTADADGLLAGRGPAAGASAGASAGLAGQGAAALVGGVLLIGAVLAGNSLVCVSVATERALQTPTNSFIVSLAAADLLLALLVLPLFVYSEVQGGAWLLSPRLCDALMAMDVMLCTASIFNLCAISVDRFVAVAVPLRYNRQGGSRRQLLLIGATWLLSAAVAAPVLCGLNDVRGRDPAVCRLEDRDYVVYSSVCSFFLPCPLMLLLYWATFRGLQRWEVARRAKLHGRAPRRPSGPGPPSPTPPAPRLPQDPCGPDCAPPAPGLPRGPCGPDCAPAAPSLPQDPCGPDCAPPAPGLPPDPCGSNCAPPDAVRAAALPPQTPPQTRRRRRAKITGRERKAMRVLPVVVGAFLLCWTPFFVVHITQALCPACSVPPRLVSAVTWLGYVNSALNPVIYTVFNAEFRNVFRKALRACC

HEK293 [2] = assay: Selectivity ratio of Ki for human cloned dopamine D2L receptor D3.32E mutant to Ki for wild type human cloned dopamine D2L receptor expressed in HEK293 cells
How it was run: (§1)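 Wild-type or mutant receptor cDNA transiently transfected into HEK-293 cells, which were grown in MEM with 10% FBS at 37 °C and 5% CO2 and harvested 48 h after transfection. Membranes were homogenised and pelleted at 50000g. Competition against [3H]spiperone (0.1-0.7 nM final) used 20-200 μg/mL protein. Ki was derived from EC50, 2-18 independent experiments in triplicate. Ratios are mutant Ki over wild-type Ki.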

HEK293 [3] = assay: Selectivity ratio of Ki for human cloned dopamine D2L receptor V2.61F mutant to Ki for wild type human cloned dopamine D2L receptor expressed in HEK293 cells; how it was run: as §1
HEK293 [4] = assay: Selectivity ratio of Ki for human cloned dopamine D2L receptor L2.64F mutant to Ki for wild type human cloned dopamine D2L receptor expressed in HEK293 cells; how it was run: as §1
HEK293 [5] = assay: Selectivity ratio of Ki for human cloned dopamine D2L receptor FV3.28,3.29LM mutant to Ki for wild type human cloned dopamine D2L receptor expressed in HEK293 cells; how it was run: as §1
HEK293 [6] = assay: Selectivity ratio of Ki for human cloned dopamine D2L receptor V2.61F/FV3.28,3.29LM mutant to Ki for wild type human cloned dopamine D2L receptor expressed in HEK293 cells; how it was run: as §1
HEK293 [7] = assay: Selectivity ratio of Ki for human cloned dopamine D2L receptor E181V/I183S mutant to Ki for wild type human cloned dopamine D2L receptor expressed in HEK293 cells; how it was run: as §1
HEK293 [8] = assay: Selectivity ratio of Ki for human cloned dopamine D2L receptor H6.55A mutant to Ki for wild type human cloned dopamine D2L receptor expressed in HEK293 cells; how it was run: as §1
HEK293 [9] = assay: Selectivity ratio of Ki for human cloned dopamine D2L receptor H6.55F mutant to Ki for wild type human cloned dopamine D2L receptor expressed in HEK293 cells; how it was run: as §1
HEK293 [10] = assay: Selectivity ratio of Ki for human cloned dopamine D3 receptor D3.32E mutant to Ki for wild type human cloned dopamine D3 receptor expressed in HEK293 cells; how it was run: as §1
HEK293 [11] = assay: Selectivity ratio of Ki for human cloned dopamine D3 receptor V2.61F mutant to Ki for wild type human cloned dopamine D3 receptor expressed in HEK293 cells; how it was run: as §1
HEK293 [12] = assay: Selectivity ratio of Ki for human cloned dopamine D3 receptor L2.64F mutant to Ki for wild type human cloned dopamine D3 receptor expressed in HEK293 cells; how it was run: as §1
HEK293 [13] = assay: Selectivity ratio of Ki for human cloned dopamine D3 receptor FV3.28,3.29LM mutant to Ki for wild type human cloned dopamine D3 receptor expressed in HEK293 cells; how it was run: as §1
HEK293 [14] = assay: Selectivity ratio of Ki for human cloned dopamine D3 receptor V2.61F/FV3.28,3.29LM mutant to Ki for wild type human cloned dopamine D3 receptor expressed in HEK293 cells; how it was run: as §1
HEK293 [15] = assay: Selectivity ratio of Ki for human cloned dopamine D3 receptor V180E/S182I mutant to Ki for wild type human cloned dopamine D3 receptor expressed in HEK293 cells; how it was run: as §1
HEK293 [16] = assay: Selectivity ratio of Ki for human cloned dopamine D3 receptor H6.55A mutant to Ki for wild type human cloned dopamine D3 receptor expressed in HEK293 cells; how it was run: as §1
D(2) dopamine receptor [17] = target: T2, D(2) dopamine receptor (Homo sapiens, UniProt P14416); assay: Displacement of [3H]spiperone from human cloned dopamine D2L receptor expressed in CHO cells
T2 sequence (P14416 whole entry): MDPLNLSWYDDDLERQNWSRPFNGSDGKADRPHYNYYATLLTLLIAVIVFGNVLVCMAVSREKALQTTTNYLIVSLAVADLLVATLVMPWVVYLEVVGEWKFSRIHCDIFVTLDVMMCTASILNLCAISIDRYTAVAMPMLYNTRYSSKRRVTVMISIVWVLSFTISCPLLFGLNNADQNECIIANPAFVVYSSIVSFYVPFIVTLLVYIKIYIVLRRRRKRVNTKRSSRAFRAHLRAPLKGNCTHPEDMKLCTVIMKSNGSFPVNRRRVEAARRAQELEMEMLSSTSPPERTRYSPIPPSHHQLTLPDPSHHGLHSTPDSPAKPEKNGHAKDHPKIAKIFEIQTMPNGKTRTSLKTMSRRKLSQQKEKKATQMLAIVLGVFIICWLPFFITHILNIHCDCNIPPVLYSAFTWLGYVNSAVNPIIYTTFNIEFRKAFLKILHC

D(3) dopamine receptor [18] = target: T3, D(3) dopamine receptor (Homo sapiens, UniProt P35462); assay: Displacement of [3H]spiperone from human cloned dopamine D3 receptor expressed in CHO cells
T3 sequence (P35462 whole entry): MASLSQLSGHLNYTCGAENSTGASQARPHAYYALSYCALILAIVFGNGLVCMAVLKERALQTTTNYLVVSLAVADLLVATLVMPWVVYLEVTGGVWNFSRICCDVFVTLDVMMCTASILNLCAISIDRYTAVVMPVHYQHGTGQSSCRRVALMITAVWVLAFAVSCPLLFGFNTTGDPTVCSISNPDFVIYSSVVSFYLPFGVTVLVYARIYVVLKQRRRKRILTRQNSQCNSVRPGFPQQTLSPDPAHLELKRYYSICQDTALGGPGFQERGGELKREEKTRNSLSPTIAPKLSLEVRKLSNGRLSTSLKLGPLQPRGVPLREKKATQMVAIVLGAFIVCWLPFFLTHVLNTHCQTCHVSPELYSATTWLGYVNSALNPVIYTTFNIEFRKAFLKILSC

D(4) dopamine receptor [19] = target: T1, D(4) dopamine receptor; assay: Displacement of [3H]spiperone from human cloned dopamine D4 receptor expressed in CHO cells
How it was run: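 Membranes from CHO cells stably expressing human D4 (Bmax 700-1800 fmol/mg). Curves fit by nonlinear regression, sigmoid model giving IC50 and slope; Ki ± SEM from 2-9 experiments in triplicate.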

CHO [20] = assay: Selectivity ratio of Ki for human cloned dopamine D2L receptor to Ki for human cloned dopamine D3 receptor expressed in CHO cells
CHO [21] = assay: Selectivity ratio of Ki for human cloned dopamine D2L receptor to Ki for human cloned dopamine D4 receptor expressed in CHO cells
D(2) dopamine receptor [22] = target: T2, D(2) dopamine receptor; assay: Displacement of [3H]spiperone from wild type human cloned dopamine D2L receptor expressed in HEK293 cells
[23] = Displacement of [3H]spiperone from human cloned dopamine D2L receptor D3.32E mutant expressed in HEK293 cells
How it was run: (§2)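 Wild-type or mutant receptor cDNA transiently transfected into HEK-293 cells (CaHPO4 or TransIT-293), grown in MEM with 10% FBS at 37 °C, 5% CO2, harvested 48 h post-transfection. Membranes prepared by homogenization and spin at 50000g.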

[24] = Displacement of [3H]spiperone from human cloned dopamine D2L receptor V2.61F mutant expressed in HEK293 cells; how it was run: as §2
[25] = Displacement of [3H]spiperone from human cloned dopamine D2L receptor L2.64F mutant expressed in HEK293 cells; how it was run: as §2
[26] = Displacement of [3H]spiperone from human cloned dopamine D2L receptor FV3.28,3.29LM mutant expressed in HEK293 cells; how it was run: as §2
[27] = Displacement of [3H]spiperone from human cloned dopamine D2L receptor V2.61F/FV3.28,3.29LM mutant expressed in HEK293 cells; how it was run: as §2
D(2) dopamine receptor [28] = target: D(2) dopamine receptor (Homo sapiens, UniProt P14416, E181V/I183S); assay: Displacement of [3H]spiperone from human cloned dopamine D2L receptor E181V/I183S mutant expressed in HEK293 cells; how it was run: as §1
Sequence of D(2) dopamine receptor (Homo sapiens, UniProt P14416, E181V/I183S) (P14416 whole entry E181V/I183S): as the sequence (P14416 whole entry) above, with E181V, I183S counted along it

[29] = Displacement of [3H]spiperone from human cloned dopamine D2L receptor H6.55A mutant expressed in HEK293 cells; how it was run: as §2
[30] = Displacement of [3H]spiperone from human cloned dopamine D2L receptor H6.55F mutant expressed in HEK293 cells; how it was run: as §2
D(3) dopamine receptor [31] = target: T3, D(3) dopamine receptor; assay: Displacement of [3H]spiperone from wild type human cloned dopamine D3 receptor expressed in HEK293 cells
D(3) dopamine receptor [32] = target: D(3) dopamine receptor (Homo sapiens, UniProt P35462, D110E); assay: Displacement of [3H]spiperone from human cloned dopamine D3 receptor D3.32E mutant expressed in HEK293 cells
Sequence of D(3) dopamine receptor (Homo sapiens, UniProt P35462, D110E) (P35462 as listed by the source D110E): as the sequence (P35462 whole entry) above, with G9S, D110E counted along it

D(3) dopamine receptor [33] = target: D(3) dopamine receptor (Homo sapiens, UniProt P35462, V87F); assay: Displacement of [3H]spiperone from human cloned dopamine D3 receptor V2.61F mutant expressed in HEK293 cells
Sequence of D(3) dopamine receptor (Homo sapiens, UniProt P35462, V87F) (P35462 as listed by the source V87F): as the sequence (P35462 whole entry) above, with G9S, V87F counted along it

D(3) dopamine receptor [34] = target: T3, D(3) dopamine receptor; assay: Displacement of [3H]spiperone from human cloned dopamine D3 receptor L2.64F mutant expressed in HEK293 cells
D(3) dopamine receptor [35] = target: T3, D(3) dopamine receptor; assay: Displacement of [3H]spiperone from human cloned dopamine D3 receptor FV3.28,3.29LM mutant expressed in HEK293 cells
D(3) dopamine receptor [36] = target: D(3) dopamine receptor (Homo sapiens, UniProt P35462, F106L/V107M/V87F); assay: Displacement of [3H]spiperone from human cloned dopamine D3 receptor V2.61F/FV3.28,3.29LM mutant expressed in HEK293 cells
Sequence of D(3) dopamine receptor (Homo sapiens, UniProt P35462, F106L/V107M/V87F) (P35462 as listed by the source V87F/F106L/V107M): as the sequence (P35462 whole entry) above, with G9S, V87F, F106L, V107M counted along it

D(3) dopamine receptor [37] = target: D(3) dopamine receptor (Homo sapiens, UniProt P35462, S182I/V180E); assay: Displacement of [3H]spiperone from human cloned dopamine D3 receptor V180E/S182I mutant expressed in HEK293 cells
Sequence of D(3) dopamine receptor (Homo sapiens, UniProt P35462, S182I/V180E) (P35462 as listed by the source V180E/S182I): as the sequence (P35462 whole entry) above, with G9S, V180E, S182I counted along it

D(3) dopamine receptor [38] = target: D(3) dopamine receptor (Homo sapiens, UniProt P35462, H349A); assay: Displacement of [3H]spiperone from human cloned dopamine D3 receptor H6.55A mutant expressed in HEK293 cells
Sequence of D(3) dopamine receptor (Homo sapiens, UniProt P35462, H349A) (P35462 as listed by the source H349A): as the sequence (P35462 whole entry) above, with G9S, H349A counted along it

| Compound | Ki (D(4) dopamine receptor [1]) [nM] | Ratio Ki (HEK293 [2]) | Ratio Ki (HEK293 [3]) | Ratio Ki (HEK293 [4]) | Ratio Ki (HEK293 [5]) | Ratio Ki (HEK293 [6]) | Ratio Ki (HEK293 [7]) | Ratio Ki (HEK293 [8]) | Ratio Ki (HEK293 [9]) | Ratio Ki (HEK293 [10]) | Ratio Ki (HEK293 [11]) | Ratio Ki (HEK293 [12]) | Ratio Ki (HEK293 [13]) | Ratio Ki (HEK293 [14]) | Ratio Ki (HEK293 [15]) | Ratio Ki (HEK293 [16]) | Ki (D(2) dopamine receptor [17]) [nM] | Ki (D(3) dopamine receptor [18]) [nM] | Ki (D(4) dopamine receptor [19]) [nM] | Ratio Ki (CHO [20]) | also measured |
| --- | --- | --- | --- | --- | --- | --- | --- | --- | --- | --- | --- | --- | --- | --- | --- | --- | --- | --- | --- | --- | --- |
| COc1ccccc1N1CCN(Cc2cc3ccccn3n2)CC1 | 2.3 | 4.4 | 0.27 | 1.8 | 0.13 | 0.15 | 10.5 | 0.18 | 1.2 | 0.9 | 3 | 0.9 | 0.06 | 0.07 | 0.44 | 0.08 | 280 | 1200 | 1.2 | 0.23 | Ratio Ki (CHO [21]): 230; Ki (D(2) dopamine receptor [22]): 350 nM; Ki [23]: 1500 nM; Ki [24]: 94 nM; Ki [25]: 610 nM; Ki [26]: 46 nM; Ki [27]: 54 nM; Ki (D(2) dopamine receptor [28]): 3600 nM; Ki [29]: 63 nM; Ki [30]: 590 nM; Ki (D(3) dopamine receptor [31]): 770 nM; Ki (D(3) dopamine receptor [32]): 680 nM; Ki (D(3) dopamine receptor [33]): 2300 nM; Ki (D(3) dopamine receptor [34]): 720 nM; Ki (D(3) dopamine receptor [35]): 44 nM; Ki (D(3) dopamine receptor [36]): 51 nM; Ki (D(3) dopamine receptor [37]): 340 nM; Ki (D(3) dopamine receptor [38]): 61 nM |
| CSc1ccccc1N1CCN(CCCNC(=O)c2cnn3ccccc23)CC1 | 26 | 74 | 45 | 303 | 16 | 9 | 12 | 0.05 | 7.7 | 25 | 29 | 17 | 12 | 0.31 | 0.13 | 0.5 | 1.4 | 18 | 8.8 | 0.08 | Ratio Ki (CHO [21]): 0.16; Ki (D(2) dopamine receptor [22]): 2.2 nM; Ki [23]: 160 nM; Ki [24]: 100 nM; Ki [25]: 660 nM; Ki [26]: 35 nM; Ki [27]: 20 nM; Ki (D(2) dopamine receptor [28]): 26 nM; Ki [29]: 0.1 nM; Ki [30]: 17 nM; Ki (D(3) dopamine receptor [31]): 26 nM; Ki (D(3) dopamine receptor [32]): 650 nM; Ki (D(3) dopamine receptor [33]): 740 nM; Ki (D(3) dopamine receptor [34]): 740 nM; Ki (D(3) dopamine receptor [35]): 430 nM; Ki (D(3) dopamine receptor [36]): 320 nM; Ki (D(3) dopamine receptor [37]): 8 nM; Ki (D(3) dopamine receptor [38]): 3.4 nM |

From ChEMBL document CHEMBL1158482, “Dopamine D2, D3, and D4 selective phenylpiperazines as molecular probes to explore the origins of subtype specific receptor binding” (J Med Chem, 2009)
